Test results taken from ChEMBL document CHEMBL2203264, “Optimization of imidazo[4,5-b]pyridine-based kinase inhibitors: identification of a dual FLT3/Aurora kinase inhibitor as an orally bioavailable preclinical development candidate for the treatment of acute myeloid leukemia” (J Med Chem, 2012).
The source made the active and inactive calls. The rule behind the calls is not given here.

Columns and labels:
[1] = target: Platelet-derived growth factor receptor beta (Homo sapiens) (UniProt P09619); assay: Inhibition of PDGFRB at 1 uM
Sequence of Platelet-derived growth factor receptor beta (Homo sapiens) (P09619 whole entry): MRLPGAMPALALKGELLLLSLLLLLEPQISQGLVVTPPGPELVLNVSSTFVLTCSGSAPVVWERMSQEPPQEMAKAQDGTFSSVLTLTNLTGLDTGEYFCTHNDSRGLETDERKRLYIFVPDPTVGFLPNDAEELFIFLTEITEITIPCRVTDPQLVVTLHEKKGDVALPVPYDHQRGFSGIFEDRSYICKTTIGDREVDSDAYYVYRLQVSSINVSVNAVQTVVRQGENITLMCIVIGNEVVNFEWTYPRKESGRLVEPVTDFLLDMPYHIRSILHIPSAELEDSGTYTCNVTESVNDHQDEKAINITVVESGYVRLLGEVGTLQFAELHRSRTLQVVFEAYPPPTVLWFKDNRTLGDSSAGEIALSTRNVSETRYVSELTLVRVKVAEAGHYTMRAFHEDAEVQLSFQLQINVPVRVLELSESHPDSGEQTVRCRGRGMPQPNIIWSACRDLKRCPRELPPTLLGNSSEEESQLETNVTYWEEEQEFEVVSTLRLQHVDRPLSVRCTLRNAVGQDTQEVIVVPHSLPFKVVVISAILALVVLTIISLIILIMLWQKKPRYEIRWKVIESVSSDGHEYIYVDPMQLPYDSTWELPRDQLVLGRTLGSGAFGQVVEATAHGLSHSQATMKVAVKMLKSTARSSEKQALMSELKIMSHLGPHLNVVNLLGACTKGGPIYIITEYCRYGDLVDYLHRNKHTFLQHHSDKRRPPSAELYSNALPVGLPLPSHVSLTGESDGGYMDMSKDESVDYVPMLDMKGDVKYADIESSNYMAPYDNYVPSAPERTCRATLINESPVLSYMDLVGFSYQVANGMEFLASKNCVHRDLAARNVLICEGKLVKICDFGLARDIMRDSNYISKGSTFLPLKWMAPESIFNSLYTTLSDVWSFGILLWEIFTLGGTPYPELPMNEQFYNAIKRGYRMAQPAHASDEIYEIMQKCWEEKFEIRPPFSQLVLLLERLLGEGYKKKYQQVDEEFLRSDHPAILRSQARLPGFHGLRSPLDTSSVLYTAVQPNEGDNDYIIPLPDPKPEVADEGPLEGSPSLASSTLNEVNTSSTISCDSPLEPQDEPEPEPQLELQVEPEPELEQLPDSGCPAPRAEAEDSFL
Summary of the method: (§1)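 KINOMEScan competition-binding panel of 442 kinases (386 nonmutant) tested at 1 μM. Binding is read as percent of control ligand competition; <10% of control counts as a hit for the S(10) score.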

[2] = target: Tyrosine-protein kinase JAK2 (Homo sapiens) (UniProt O60674); assay: Inhibition of JAK2 at 1 uM; summary of the method: as §1
Sequence of Tyrosine-protein kinase JAK2 (Homo sapiens) (O60674 whole entry): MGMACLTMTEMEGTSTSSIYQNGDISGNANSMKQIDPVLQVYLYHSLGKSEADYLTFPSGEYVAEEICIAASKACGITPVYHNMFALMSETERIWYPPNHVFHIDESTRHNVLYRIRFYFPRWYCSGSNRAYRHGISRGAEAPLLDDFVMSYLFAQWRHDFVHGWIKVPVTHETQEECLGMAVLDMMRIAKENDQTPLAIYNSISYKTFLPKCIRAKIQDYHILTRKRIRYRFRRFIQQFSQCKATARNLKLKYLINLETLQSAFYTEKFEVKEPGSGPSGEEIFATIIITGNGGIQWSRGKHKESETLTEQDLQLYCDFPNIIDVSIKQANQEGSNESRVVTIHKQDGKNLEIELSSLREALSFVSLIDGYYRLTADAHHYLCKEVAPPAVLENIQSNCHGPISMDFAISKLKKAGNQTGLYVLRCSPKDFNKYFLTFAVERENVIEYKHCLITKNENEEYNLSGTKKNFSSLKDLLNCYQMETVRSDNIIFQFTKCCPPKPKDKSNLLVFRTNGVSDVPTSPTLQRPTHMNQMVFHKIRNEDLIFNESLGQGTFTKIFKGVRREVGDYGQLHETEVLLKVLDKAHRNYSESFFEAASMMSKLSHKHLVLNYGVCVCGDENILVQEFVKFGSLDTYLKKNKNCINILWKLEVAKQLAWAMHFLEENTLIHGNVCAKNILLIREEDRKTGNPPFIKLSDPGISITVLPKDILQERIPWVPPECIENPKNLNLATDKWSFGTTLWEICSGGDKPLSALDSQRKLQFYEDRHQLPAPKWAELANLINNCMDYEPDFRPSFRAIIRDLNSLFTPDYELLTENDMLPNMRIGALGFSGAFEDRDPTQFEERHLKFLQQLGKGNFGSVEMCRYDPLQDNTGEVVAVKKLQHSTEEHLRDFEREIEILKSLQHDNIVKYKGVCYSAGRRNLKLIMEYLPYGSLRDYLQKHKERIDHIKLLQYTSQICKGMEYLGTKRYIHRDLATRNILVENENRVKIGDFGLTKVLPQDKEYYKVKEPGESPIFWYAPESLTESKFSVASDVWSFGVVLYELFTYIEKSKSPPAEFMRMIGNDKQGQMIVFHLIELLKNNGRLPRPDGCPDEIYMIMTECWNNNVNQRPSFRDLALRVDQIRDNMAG

[3] = target: Vascular endothelial growth factor receptor 1 (Homo sapiens) (UniProt P17948); assay: Inhibition of FLT1 at 1 uM; summary of the method: as §1
Sequence of Vascular endothelial growth factor receptor 1 (Homo sapiens) (P17948 whole entry): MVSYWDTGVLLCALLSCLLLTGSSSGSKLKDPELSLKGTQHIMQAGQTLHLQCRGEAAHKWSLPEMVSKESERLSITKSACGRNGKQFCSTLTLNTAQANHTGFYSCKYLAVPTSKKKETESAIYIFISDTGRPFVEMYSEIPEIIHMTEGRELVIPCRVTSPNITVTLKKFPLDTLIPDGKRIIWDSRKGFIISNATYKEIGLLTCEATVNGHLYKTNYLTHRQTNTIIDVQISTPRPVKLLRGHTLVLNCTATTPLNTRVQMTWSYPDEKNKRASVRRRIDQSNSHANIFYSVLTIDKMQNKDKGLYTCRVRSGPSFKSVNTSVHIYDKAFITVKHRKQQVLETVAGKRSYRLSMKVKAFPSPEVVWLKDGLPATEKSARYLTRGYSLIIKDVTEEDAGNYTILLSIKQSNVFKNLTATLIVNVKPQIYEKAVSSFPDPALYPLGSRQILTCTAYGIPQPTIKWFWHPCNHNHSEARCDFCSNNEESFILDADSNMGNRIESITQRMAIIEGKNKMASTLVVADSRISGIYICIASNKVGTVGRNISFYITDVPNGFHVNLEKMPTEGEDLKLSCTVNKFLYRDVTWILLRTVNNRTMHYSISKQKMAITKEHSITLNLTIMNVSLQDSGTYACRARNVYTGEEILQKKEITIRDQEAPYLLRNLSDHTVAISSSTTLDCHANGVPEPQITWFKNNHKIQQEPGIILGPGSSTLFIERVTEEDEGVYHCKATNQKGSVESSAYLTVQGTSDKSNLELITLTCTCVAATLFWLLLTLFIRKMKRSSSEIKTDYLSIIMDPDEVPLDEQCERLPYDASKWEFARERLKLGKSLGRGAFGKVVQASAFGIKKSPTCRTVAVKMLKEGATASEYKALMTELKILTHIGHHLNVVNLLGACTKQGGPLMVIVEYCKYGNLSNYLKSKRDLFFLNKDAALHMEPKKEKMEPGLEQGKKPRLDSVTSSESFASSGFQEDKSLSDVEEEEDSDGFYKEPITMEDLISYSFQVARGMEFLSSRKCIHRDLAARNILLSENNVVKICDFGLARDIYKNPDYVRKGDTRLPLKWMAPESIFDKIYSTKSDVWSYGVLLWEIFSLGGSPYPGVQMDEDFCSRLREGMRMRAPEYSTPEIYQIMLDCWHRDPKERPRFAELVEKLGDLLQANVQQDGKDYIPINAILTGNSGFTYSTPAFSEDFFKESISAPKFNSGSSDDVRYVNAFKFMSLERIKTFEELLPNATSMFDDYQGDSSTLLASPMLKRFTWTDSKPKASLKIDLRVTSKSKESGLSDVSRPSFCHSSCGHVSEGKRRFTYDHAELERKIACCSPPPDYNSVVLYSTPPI

Mus musculus = assay: Inhibition of Histone H3 phosphorylation in tumor of human MV4-11 cells xenografted CrTacNCr-Fox1(nu) athymic mouse at 50 to 100 mg/kg, po bid for 4 days measured after 2 hrs post final dose; assay type: functional, organism-based
Summary of the method: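 MV4-11 xenograft-bearing athymic mice dosed orally at 50 or 100 mg/kg twice daily for 4 days, starting 17 days after implantation. Tumors harvested 2 h after the final dose. Western blotting for phospho-histone H3 (S10) and phospho-Stat5 (Y694), with total histone H3, total Stat5 and GAPDH as loading controls.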

MV4-11 = assay: Antitumor activity against human MV4-11 cells xenografted in CrTacNCr-Fox1(nu) athymic mouse assessed as tumor growth inhibition at 100 mg/kg, po bid administered 10 days post implantation daily for 7 days measured after 11 days; assay type: functional, organism-based; design: dose 100 mg/kg
Summary of the method: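 Female adult athymic nude mice implanted subcutaneously with 10^7 FLT3-ITD-positive MV4-11 cells; treatment started 10 days after implantation, once mean tumor volume was at least 100 mm^3. Oral dosing at 50 or 100 mg/kg (n = 5 per group), twice daily for 7 days, then once daily for a further 4 days. Vehicle: 10% DMSO, 20% PEG 400, 5% Tween 80, 65% water. Tumor volume followed to day 60.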

[4] = Oral bioavailability in Sprague-Dawley rat at 5 mg/kg; assay type: ADME, organism-based; settings: in vivo
Summary of the method: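 Female Sprague-Dawley rats, 5 mg/kg. Oral vehicle 10% DMSO, 5% Tween 80, 20% PEG400 in water; iv vehicle 10% DMSO, 5% Tween 20, 85% saline, 0.3% 1 M HCl. Serial tail-vein plasma at 15, 30 min and 2, 4, 6, 24 h. Methanol precipitation with olomoucine internal standard, then LC-MS (C18 BEH, positive ESI MRM).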

Cytochrome P450 2A6 = target: T1, Cytochrome P450 2A6 (Homo sapiens, UniProt P11509); assay: Inhibition of human liver microsome CYP2A6 by LC-MS-MS analysis; assay type: ADME
T1 sequence (P11509 whole entry): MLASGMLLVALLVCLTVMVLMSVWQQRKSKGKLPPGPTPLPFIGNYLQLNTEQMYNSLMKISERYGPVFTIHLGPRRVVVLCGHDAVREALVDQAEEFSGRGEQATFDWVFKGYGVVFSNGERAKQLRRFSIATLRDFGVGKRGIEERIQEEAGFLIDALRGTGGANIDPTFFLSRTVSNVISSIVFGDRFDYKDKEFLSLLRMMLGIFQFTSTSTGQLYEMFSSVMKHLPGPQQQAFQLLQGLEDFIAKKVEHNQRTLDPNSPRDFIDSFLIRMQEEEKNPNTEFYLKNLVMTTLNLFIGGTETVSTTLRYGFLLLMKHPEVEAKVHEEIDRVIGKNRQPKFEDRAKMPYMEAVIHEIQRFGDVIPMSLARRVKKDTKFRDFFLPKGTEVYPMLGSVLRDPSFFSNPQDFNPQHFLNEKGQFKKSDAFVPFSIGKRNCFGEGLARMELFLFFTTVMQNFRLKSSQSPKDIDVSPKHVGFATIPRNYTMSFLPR
Summary of the method: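 Pooled human liver microsomes (50 donors) at 0.5 mg/mL protein, incubated for 10 min with isoform-selective probe substrates. Metabolite formation was detected by LC–MS/MS with positive ESI.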

Cytochrome P450 1A2 = target: T2, Cytochrome P450 1A2 (Homo sapiens, UniProt P05177); assay: Inhibition of human liver microsome CYP1A2 by LC-MS-MS analysis
T2 sequence (P05177 whole entry): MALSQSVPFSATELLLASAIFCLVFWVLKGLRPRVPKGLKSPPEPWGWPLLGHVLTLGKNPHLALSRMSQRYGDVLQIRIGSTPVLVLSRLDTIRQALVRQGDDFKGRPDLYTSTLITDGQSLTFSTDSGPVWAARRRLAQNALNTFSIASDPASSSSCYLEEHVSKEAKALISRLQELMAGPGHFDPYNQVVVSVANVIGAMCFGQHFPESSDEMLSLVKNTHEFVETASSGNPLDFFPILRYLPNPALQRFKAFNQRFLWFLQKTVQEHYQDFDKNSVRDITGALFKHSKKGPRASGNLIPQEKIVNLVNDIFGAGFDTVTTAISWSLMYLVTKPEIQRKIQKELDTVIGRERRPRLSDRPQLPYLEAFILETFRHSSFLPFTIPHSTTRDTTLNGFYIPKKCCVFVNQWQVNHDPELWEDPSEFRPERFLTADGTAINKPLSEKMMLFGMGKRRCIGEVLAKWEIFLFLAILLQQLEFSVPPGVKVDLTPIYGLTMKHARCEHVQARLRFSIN

[5] = Metabolic stability in mouse liver microsomes assessed as parent compound metabolism after 30 mins by LC-MS analysis; assay type: ADME, Microsome; settings: read-out: Drug metabolism
Summary of the method: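 Male CD1 mouse liver microsomes (1 mg/mL protein) incubated with 10 μM compound plus NADPH 1 mM, UDPGA 2.5 mM and MgCl2 3 mM in 10 mM PBS at 37 °C for 0 and 30 min. NADPH/UDPGA-free controls included. LC–MS quantitation of remaining compound; reported as percent parent metabolized after 30 min.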

With `Cc1nn(C)cc1-c1nc2c(N3CCN(Cc4ccc(Cl)cc4)CC3)c(Cl)cnc2[nH]1` [MOBINITINIB] the inhibition [1] was 4%, the inhibition [2] was 1.3% and the inhibition [3] was 0.3%. For the same molecule, the inhibition (Mus musculus) was “Active”, the Activity (MV4-11) was “Active” and the bioavailability [4] was 79%. For the same molecule, the IC50 (Cytochrome P450 2A6) was greater than 10 µM, the IC50 (Cytochrome P450 1A2) was greater than 10 µM and the metabolised at 0.5 h [5] was 34%.
